Measurements as given in ChEMBL document CHEMBL1146324, “Discovery of (Z)-2-phenyl-3-(1H-pyrrol-2-yl)acrylonitrile derivatives active against Haemonchus contortus and Ctenocephalides felis (cat flea)” (2007).
The source made the active and inactive calls. No cut-off for these calls is given here.

Key:
Haemonchus contortus [1] = experiment: Parasiticidal activity against Haemonchus contortus McMaster; assay type: functional
Method in brief: (§1)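 Larval development assay with Haemonchus contortus larvae. The endpoint was LD99, and the assay was performed by an external screening contractor.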

Ctenocephalides felis [2] = experiment: Parasiticidal activity against Ctenocephalides felis after 24 hrs; assay type: functional; parameters: concentration or dose not given beside the values
Method in brief: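 Single-dose in vitro cat flea assay: compound in acetone (0.5 mL) coated on the base of four 100 mL flasks at 1.26 µg/cm². Flasks held at 25 ± 1 °C and 75 ± 5% humidity for 24 h. Dead fleas counted per flask, and pooled data expressed as percent mortality.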

Ctenocephalides felis [3] = experiment: Parasiticidal activity against Ctenocephalides felis; assay type: functional
Haemonchus contortus [4] = experiment: Parasiticidal activity against levamisole-resistant Haemonchus contortus Lawes; assay type: functional; method in brief: as §1
Haemonchus contortus [5] = experiment: Parasiticidal activity against benzimidazole-resistant Haemonchus contortus Lawes; assay type: functional; method in brief: as §1
Saccharomyces cerevisiae = experiment: Parasiticide activity against Saccharomyces cerevisiae; assay type: functional, organism-based
[6] = Cytotoxicity against mouse NS1 cells; assay type: functional
Haemonchus contortus [7] = experiment: Parasiticidal activity against avermectin-resistant Haemonchus contortus CAVR; assay type: functional; method in brief: as §1
Bacillus subtilis = experiment: Parasiticidal activity against Bacillus subtilis; assay type: functional
[8] = tested on: Teladorsagia circumcincta; experiment: Parasiticidal activity against Ostertagia circumcincta McMaster; assay type: functional
[9] = tested on: Trichostrongylus colubriformis; experiment: Parasiticidal activity against Trichostrongylus colubriformis; assay type: functional
Ctenocephalides felis [10] = experiment: Parasiticidal activity against Ctenocephalides felis after 8 hrs; assay type: functional
Method in brief: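 Cat flea contact assay: compound applied in acetone to the base of four flasks at 1.26 µg/cm², held at 25 ± 1 °C and 75 ± 5% humidity. Dead fleas counted at 8 h, and pooled counts converted to percent mortality.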

| Compound | LD99 (Haemonchus contortus [1]) | Activity (Ctenocephalides felis [2]) | further results |
| --- | --- | --- | --- |
| N#C/C(=C\c1ccc[nH]1)c1ccc(-c2ccccc2)cc1 | 28 µM | 46% |  |
| N#C/C(=C\c1cc(Br)c[nH]1)c1ccc(C(F)(F)F)cc1 | >44 µM | 15% |  |
| N#C/C(=C\c1ccc[nH]1)c1ccccc1-c1ccccc1 |  | 2% |  |
| CC(C)=CCn1cccc1/C=C(\C#N)c1ccc(Cl)cc1 | >51 µM | 0% |  |
| CC(C)(C)c1ccc(/C(C#N)=C/c2ccc[nH]2)cc1 | 13 µM | 87% | LC50 (Ctenocephalides felis [3]): 0.48 ug/sq.cm |
| N#C/C(=C\c1ccc[nH]1)c1ccccc1C(F)(F)F |  | 14% |  |
| N#C/C(=C\c1ccc[nH]1)c1c(F)cccc1Cl | >61 µM | 7% |  |
| N#C/C(=C\c1ccc[nH]1)c1ccc([N+](=O)[O-])cc1 | >63 µM | 6% |  |
| CN(C)C(=S)n1cccc1/C=C(\C#N)c1ccc(Cl)cc1 | 32 µM | 19% |  |
| N#C/C(=C\c1ccc[nH]1)c1ccc(Br)cc1 | 0.84 µM | 42% |  |
| N#CC(C#N)=Cc1cc(Cl)c(Cl)[nH]1 | 1.8 µM |  | LD99 (Haemonchus contortus [4]): 2.2 µM; LD99 (Haemonchus contortus [5]): 2.2 µM; Activity (Saccharomyces cerevisiae): inactive; LD99 [6]: 13 µM; LD99 (Haemonchus contortus [7]): 2.2 µM; LD99 (Bacillus subtilis): 1.7 µM; Activity (Ctenocephalides felis [3]): inactive; LD99 [8]: 2.2 µM; LD99 [9]: 9 µM |
| N#C/C(=C\c1ccc[nH]1)c1ccc(C#N)cc1 | 46 µM | 44% |  |
| CCN(CC)C(=O)n1cccc1/C=C(\C#N)c1ccc(Cl)cc1 | 11 µM | 8% |  |
| CC(C)c1ccc(/C(C#N)=C/c2ccc[nH]2)cc1 |  | 100% | LC50 (Ctenocephalides felis [3]): 1.32 ug/sq.cm |
| Cc1cc(C(C#N)c2ccc(Cl)cc2)c(Cl)cc1NC(=O)c1cc(I)cc(I)c1O (stereo unspecified) [CLOSANTEL] | 9.4 µM |  |  |
| N#C/C(=C\c1cc(Br)c[nH]1)c1ccc(Cl)cc1 | 1.5 µM | 23% |  |
| c1ccc([C@H]2CN3CCSC3=N2)cc1 [LEVAMISOLE] | 0.66 µM |  |  |
| N#C/C(=C\c1ccc[nH]1)c1ccccc1Br | 12 µM | 30% |  |
| N#C/C(=C\c1ccc[nH]1)c1cc(C(F)(F)F)cc(C(F)(F)F)c1 | >45 µM | 27% |  |
| Cc1cccc(/C(C#N)=C/c2ccc[nH]2)c1 | 6 µM | 42% |  |
| N#C/C(=C\c1ccc[nH]1)c1ccc(Cl)cc1F | 10 µM | 5% |  |

| Compound | LD99 (Haemonchus contortus [1]) | Activity (Ctenocephalides felis [2]) | further results |
| --- | --- | --- | --- |
| CCOCn1cccc1/C=C(\C#N)c1ccc(Cl)cc1 | 19 µM |  | Activity (Ctenocephalides felis [10]): 6% |
| N#C/C(=C\c1cc(Br)c[nH]1)c1cccc(F)c1 | 38 µM | 18% |  |
| Cc1ccc(S(=O)(=O)n2cccc2/C=C(\C#N)c2ccc(Cl)cc2)cc1 | 31 µM | 0% |  |
| COc1ccccc1/C(C#N)=C/c1ccc[nH]1 |  | 9% |  |
| N#C/C(=C\c1ccc[nH]1)c1ccc(Cl)cc1Cl | 11 µM | 8% |  |
| N#C/C(=C\c1ccc[nH]1)c1ccc(Cl)cc1 | 1.8 µM |  | Activity (Ctenocephalides felis [10]): 95%; LC50 (Ctenocephalides felis [3]): 0.17 ug/sq.cm |
| N#C/C(=C\c1ccc[nH]1)c1cccc(F)c1 | 8 µM | 78% | LC50 (Ctenocephalides felis [3]): 0.78 ug/sq.cm |
| IVERMECTIN | 0.0057 µM |  |  |
| N#C/C(=C\c1cc(Br)c[nH]1)c1cccc(C(F)(F)F)c1 | 9.5 µM |  |  |
| N#C/C(=C\c1ccc[nH]1)c1ccc(F)cc1F | 11 µM | 5% |  |
| N#C/C(=C\c1ccc[nH]1)c1ccccc1 | 2.4 µM | 98% | LC50 (Ctenocephalides felis [3]): 0.26 ug/sq.cm |
| N#C/C(=C\c1ccc[nH]1)c1ccc(F)c(Cl)c1 | 5.1 µM | 5% |  |
| N#C/C(=C\c1cc(Br)c[nH]1)c1ccc(Cl)c(Cl)c1 | 7.3 µM | 19% |  |
| N#Cc1nn(-c2c(Cl)cc(C(F)(F)F)cc2Cl)c(N)c1[S+]([O-])C(F)(F)F (stereo unspecified) [FIPRONIL] |  |  | LC50 (Ctenocephalides felis [3]): 0.018 ug/sq.cm |
| N#C/C(=C\c1ccc[nH]1)c1ccccc1F | 12 µM | 92% | LC50 (Ctenocephalides felis [3]): 0.59 ug/sq.cm |
| N#C/C(=C\c1ccc[nH]1)c1cccc(Br)c1 | 3.4 µM | 24% |  |
| CC(C)(C)OC(=O)n1cccc1/C=C(\C#N)c1ccc(Cl)cc1 | 11 µM | 9% |  |
| CCC(=O)n1cccc1/C=C(\C#N)c1ccc(Cl)cc1 | 1.3 µM | 12% |  |
| COc1ccc(/C(C#N)=C/c2ccc[nH]2)cc1 | 6.7 µM | 31% |  |
| N#C/C(=C\c1cc(Cl)c(Cl)[nH]1)c1ccc(Cl)cc1 | 10 µM | 15% |  |
| N#C/C(=C\c1ccc[nH]1)c1cccc(Oc2ccccc2)c1 | 11 µM | 10% |  |

| Compound | LD99 (Haemonchus contortus [1]) | Activity (Ctenocephalides felis [2]) | further results |
| --- | --- | --- | --- |
| N#C/C(=C\c1ccc[nH]1)c1ccc(Cl)c(Cl)c1 | 2.9 µM | 41% |  |
| N#C/C(=C\c1cccn1Cc1ccccc1)c1ccc(Cl)cc1 | 44 µM | 3% |  |
| N#C/C(=C\c1ccc[nH]1)c1ccccc1C#N | >68 µM | 11% |  |
| N#C/C(=C\c1ccc[nH]1)c1cccc(C(F)(F)F)c1 | 3.6 µM | 56% | LC50 (Ctenocephalides felis [3]): 9.9 ug/sq.cm |
| N#C/C(=C\c1ccc[nH]1)c1cccc(Cl)c1 | 3.3 µM | 28% |  |
| Cc1ccc(/C(C#N)=C/c2ccc[nH]2)c(C)c1 |  | 44% |  |
| N#C/C(=C\c1ccc[nH]1)c1ccc(I)cc1 | 2.2 µM | 14% |  |
| N#C/C(=C\c1ccc[nH]1)c1c(F)cccc1F | 52 µM | 17% |  |
| Cc1ccc(/C(C#N)=C/c2ccc[nH]2)cc1 | 4.5 µM | 69% |  |
| Cc1ccccc1/C(C#N)=C/c1ccc[nH]1 | 18 µM | 100% | LC50 (Ctenocephalides felis [3]): 0.08 ug/sq.cm |
| N#C/C(=C\c1ccc[nH]1)c1ccccc1Cl | 12 µM | 19% |  |
| N#C/C(=C\c1ccc[nH]1)c1ccc(F)cc1Cl | 12 µM | 30% |  |
| N#C/C(=C\c1ccc[nH]1)c1ccc(F)cc1 | 2 µM | 78% | LC50 (Ctenocephalides felis [3]): 0.3 ug/sq.cm |
| COC(=O)n1cccc1/C=C(\C#N)c1ccc(Cl)cc1 | 4.4 µM | 16% |  |
| N#C/C(=C\c1ccc[nH]1)c1ccc(F)c(F)c1 | 7.6 µM | 17% |  |
| N#C/C(=C\c1cc(Br)c[nH]1)c1ccc(F)cc1 | 17 µM | 15% |  |
| Cn1cccc1/C=C(\C#N)c1ccc(Cl)cc1 | 7.8 µM |  | Activity (Ctenocephalides felis [10]): 13% |
| CCc1ccc(/C(C#N)=C/c2ccc[nH]2)cc1 | 4 µM | 58% |  |
| N#C/C(=C\c1ccc[nH]1)c1ccc(C(F)(F)F)cc1 | 3.1 µM | 20% |  |
| N#C/C(=C\c1cccn1C(=O)c1ccccc1)c1ccc(Cl)cc1 | 3.8 µM | 6% |  |
